Experimental data gathered from unrelated publications.
Compare with care: the assays were run in different laboratories.
EPHX2: Bifunctional epoxide hydrolase 2 (EPHX2, Homo sapiens, UniProt P34913)
ESR2: Estrogen receptor beta (ESR2, Homo sapiens, UniProt Q92731)
Dhodh: Dihydroorotate dehydrogenase (quinone), mitochondrial (Dhodh, Mus musculus, UniProt O35435)

C[C@@H]1O[C@@H](O[C@@H]2[C@@H](O)[C@H](OCCc3ccc(O)c(O)c3)O[C@H](CO)[C@H]2OC(=O)/C=C/c2ccc(O)c(O)c2)[C@H](O)[C@H](O)[C@H]1O — IC50 (Aldo-keto reductase family 1 member B1 (AKR1B1, Homo sapiens, UniProt P15121); enzyme activity; inhibitor): 1170 nM
O=C(Nc1ccc(-c2cccc3ncccc23)cc1)C1CCN(S(=O)(=O)c2ccccc2Cl)CC1 — IC50 (EPHX2; enzyme activity; inhibitor; fluorescence): 1.7 nM
C[S+]([O-])CCCCN=C=S (stereo not drawn) — IC50 (EPHX2; enzyme activity; inhibitor; fluorescence): 3650 nM
N[C@@H](Cc1ccccc1)C(=O)O — IC50 (Intestinal-type alkaline phosphatase (ALPI, Bos taurus, UniProt P19111); enzyme activity; inhibitor): 78400 nM
C=CCN=C=S — IC50 (EPHX2; enzyme activity; inhibitor; fluorescence): 11600 nM
O=C(Nc1ccc(-c2ccc3ncccc3c2)cc1)C1CCN(S(=O)(=O)c2ccccc2Cl)CC1 — IC50 (EPHX2; enzyme activity; inhibitor; fluorescence): 5.4 nM
O=c1c(O)c(-c2ccc(O)c(O)c2)oc2cc(O)ccc12 — IC50 (Dual specificity mitogen-activated protein kinase kinase 4 (MAP2K4, Homo sapiens, UniProt P45985); enzyme activity; inhibitor; ADP detection): 2900 nM
O=C1CC[C@H](N2Cc3cc(N4CCN(CC5CCN(c6ccc([C@@H]7c8ccc(O)cc8CC[C@@H]7c7ccccc7)cc6)CC5)CC4)ccc3C2=O)C(=O)N1 — IC50 (ESR2; ligand displacement; radioligand): 5 nM
Cn1nc2c(=O)n(C3CC3)ncc2c1[C@](O)(c1cnc(C(F)(F)F)c(Cl)c1)C(F)(F)F — IC50 (Dhodh; enzyme activity; inhibitor; absorbance): > 30000 nM
C[C@H]1CCC[C@@]2(C)CCCC[C@]12O — EC50 (OR11A1 (Homo sapiens, UniProt Q9GZK7); cAMP; agonist; luciferase): 28000 nM
CC[C@@](N)(c1cnc(C(F)(F)F)c(Cl)c1)c1c2ncn(C3CC3)c(=O)c2nn1C — IC50 (Dhodh; enzyme activity; inhibitor; absorbance): 6700 nM
Oc1ccc2c3c(cnc2c1)-c1ccc(C(F)(F)F)cc1O[C@@H]3c1ccc(OCCN2CC(CF)C2)cc1 — Ki (ESR2; ligand displacement; radioligand): 0.11 nM
